Measured values from different studies.
Target: Serine/threonine-protein kinase Nek4 (NEK4, Homo sapiens, UniProt P51957)

effect on | mode | technique | cell line | concentration | quantity | result | Compound
cell-free assay |  | competition with immobilised ligand |  | 1 µM | remaining binding | 79% | O=C(Nc1cnc(Oc2ccc(F)cc2)nc1)N1CCc2ncccc2[C@@H]1c1ccc(F)cc1
enzyme activity | inhibitor |  |  | 5 µM | remaining activity | 109% | O=C(Nc1cnn(-c2csc(C(=O)NC3COC3)c2)c1)Nc1ccccc1Cl
enzyme activity | inhibitor | FRET |  | 1 µM | inhibition | 8% | CN(C)C1CCN(CC#Cc2nn(C3CCCC3)c3nc(NCc4ccccc4)ncc23)C1 (stereo not drawn)
enzyme activity | inhibitor |  |  | 1 µM | inhibition | 1% | COc1cc2ncnc(Nc3ccc(Oc4ccccc4)cc3C)c2cc1OC
cell-free assay |  | competition with immobilised ligand |  | 1 µM | remaining binding | 92% | Cc1c(NC(=O)c2cc(C(N)=O)nc3cc(F)ccc23)c(C(F)(F)F)nn1Cc1ccc(C#N)cc1
enzyme activity | inhibitor |  |  | 1 µM | remaining activity | 84.3% | CC(C)(O)[C@H]1CC[C@H](Nc2ccc3ncc(-c4cccc(C(F)(F)F)c4)n3n2)CC1
cell-free assay |  |  |  | 0.5 µM | remaining signal | 104% | N#CCCc1ccc2c(c1)-c1[nH]c3ccc([N+](=O)[O-])cc3c1CC(=O)N2
cell-free assay |  | competition with immobilised ligand |  | 1 µM | remaining binding | 90.1% | CC1=C(C#N)[C@@H](c2ccc3[nH]nc(C)c3c2)C(C#N)=C(c2ccc(Cl)cc2)N1
enzyme activity | inhibitor |  |  | 0.1 µM | inhibition | -1.9% | CC/C(=N\NC(=O)NCc1cccc(O)c1)c1ccc(O)c(C)c1O
enzyme activity | inhibitor | radiometric |  | 1 µM | remaining activity | 96% | CC(C)(C)c1nc2c(s1)c1nc(N)ncc1c1ccc(NS(=O)(=O)c3c(F)cccc3F)c(F)c12
enzyme activity | inhibitor |  |  | 23.5 nM | remaining activity | 61% | Cc1ccc(C(=O)Nc2ccc(CN3CCN(C)CC3)c(C(F)(F)F)c2)cc1C#Cc1cnc2cccnn12
target engagement in cells | inhibitor | chemoproteomics |  | 20 mM | inhibition | -7.4% | COc1cccc2c(NCc3ccccc3)nc(-n3c(N)nc4ccccc43)nc12
cell-free assay |  |  |  | 0.5 µM | remaining signal | 90.3% | COc1cc2c(N3CCN(C(=O)Nc4ccc(OC(C)C)cc4)CC3)ncnc2cc1OCCCN1CCCCC1
cell-free assay |  | competition with immobilised ligand |  | 0.1 µM | remaining binding | 100% | CS(=O)(=O)N1CCCC(NC(=O)[C@H](CCC2CCCCC2)NC(=O)c2ccc(CNC(=O)c3cnc4ccccn34)cc2)C1 (stereo partly drawn)
cell-free assay |  |  |  | 0.5 µM | remaining signal | 107% | O=C1NC(=O)c2cc(Nc3ccc(F)cc3)c(Nc3ccc(F)cc3)cc21
cell-free assay |  | competition with immobilised ligand |  | 0.1 µM | remaining binding | 100% | O=C(NCCCC1CCCCC1)c1ccc(CNC(=O)c2cnn(-c3ccccc3)c2C(F)(F)F)cc1
target engagement in cells | inhibitor | chemoproteomics | A-375 | 50 nM | inhibition | -31% | CCN1CCN(Cc2ccc(NC(=O)c3ccc(C)c(/C=C/c4cnc5[nH]ccc5c4OC)c3)cc2C(F)(F)F)CC1
enzyme activity | inhibitor |  |  | 10 µM | remaining activity | 75.5% | Cc1sc(C(=O)NC2COC2)cc1-n1cc(NC(=O)Nc2c(F)cccc2Cl)cn1
